Results taken from ChEMBL document CHEMBL1141402 (J Med Chem, 2007).
Calls of active or inactive are those of the source. Residues, ends and D or L forms follow the SMILES beside them.

Tests used:
Mu-type opioid receptor [1] = target: Mu-type opioid receptor (Cavia porcellus, UniProt P97266); assay: Agonist activity at mu opioid receptor by inhibition of electrically evoked muscle contraction in guinea pig ileum; format: functional, tissue-based
Mu-type opioid receptor [2] = target: Mu-type opioid receptor (Homo sapiens, UniProt P35372); assay: Activity at mu opioid receptor assessed as increase in calcium level in CHO cells by aequorin luminescence based calcium assay; format: functional, cell-based
Chain of Mu-type opioid receptor (Homo sapiens, UniProt P35372) (P35372 whole entry): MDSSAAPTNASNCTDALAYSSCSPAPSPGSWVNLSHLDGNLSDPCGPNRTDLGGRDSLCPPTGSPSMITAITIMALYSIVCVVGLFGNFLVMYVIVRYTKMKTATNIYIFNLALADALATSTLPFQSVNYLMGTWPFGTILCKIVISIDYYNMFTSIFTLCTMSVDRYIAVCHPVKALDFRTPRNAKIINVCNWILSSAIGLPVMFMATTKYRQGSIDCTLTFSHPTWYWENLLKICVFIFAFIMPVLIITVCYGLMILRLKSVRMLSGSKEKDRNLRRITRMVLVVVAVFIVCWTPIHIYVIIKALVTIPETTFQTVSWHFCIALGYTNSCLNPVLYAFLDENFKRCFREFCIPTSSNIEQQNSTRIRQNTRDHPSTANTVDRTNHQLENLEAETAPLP

[3] = target: T1, Delta-type opioid receptor (Homo sapiens, UniProt P41143); assay: Antagonist activity against delta opioid receptor assessed as effect on deltorphin-2-induced calcium response in CHO cells by aequorin luminescence based calcium assay; format: functional, cell-based; conditions: read-out: pA2 (converted)
T1 sequence (P41143 whole entry): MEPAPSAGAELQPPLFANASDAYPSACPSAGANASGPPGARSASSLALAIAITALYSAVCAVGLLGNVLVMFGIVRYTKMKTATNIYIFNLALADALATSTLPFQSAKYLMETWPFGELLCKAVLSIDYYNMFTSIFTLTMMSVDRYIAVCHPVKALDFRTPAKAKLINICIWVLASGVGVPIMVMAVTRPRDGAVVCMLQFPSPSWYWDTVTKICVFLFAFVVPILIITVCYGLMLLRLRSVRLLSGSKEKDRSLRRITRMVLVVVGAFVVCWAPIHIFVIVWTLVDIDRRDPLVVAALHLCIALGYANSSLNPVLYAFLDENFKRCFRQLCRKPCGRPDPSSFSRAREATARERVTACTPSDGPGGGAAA
Method in brief: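 CHO cells expressing DOR and aequorin. Compounds in BSA medium, then 25 000 cells injected per well. Luminescence recorded for 30 s, cells lysed with 0.3% Triton X-100 and read for a further 15 s. Signal given as fractional luminescence (agonist peak over agonist plus lysis total), from concentration-response curves. Three independent experiments, each in duplicate.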

Mus musculus [4] = species on record: Mus musculus; assay: Antinociceptive activity in Swiss Albino mouse assessed as effect on rearing by hot plate method at 10 ug; format: functional
Method in brief: (§1)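 Mice given peptide i.c.v. in 0.9% NaCl, then put on a 55 ± 0.5 °C hot plate 5 min later. Latencies to paw licking, rearing and jumping recorded with a 240 s cut-off and converted to %MPE against saline control latencies. 10 mice per group; one-way ANOVA with Student-Newman-Keuls post hoc.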

Mus musculus [5] = species on record: Mus musculus; assay: Antinociceptive activity in Swiss Albino mouse assessed as effect on jumping by hot plate method at 10 ug; format: functional; method in brief: as §1
Mus musculus [6] = species on record: Mus musculus; assay: Antinociceptive activity in Swiss Albino mouse assessed as effect on paw licking by hot plate method at 10 ug; format: functional; method in brief: as §1
[7] = target: Delta-type opioid receptor (Mus musculus) (UniProt P32300); assay: (§2) Agonist activity at delta opioid receptor by inhibition of electrically evoked muscle contraction in isolated mouse vas deferens; format: functional, tissue-based
Chain of Delta-type opioid receptor (Mus musculus) (P32300 whole entry): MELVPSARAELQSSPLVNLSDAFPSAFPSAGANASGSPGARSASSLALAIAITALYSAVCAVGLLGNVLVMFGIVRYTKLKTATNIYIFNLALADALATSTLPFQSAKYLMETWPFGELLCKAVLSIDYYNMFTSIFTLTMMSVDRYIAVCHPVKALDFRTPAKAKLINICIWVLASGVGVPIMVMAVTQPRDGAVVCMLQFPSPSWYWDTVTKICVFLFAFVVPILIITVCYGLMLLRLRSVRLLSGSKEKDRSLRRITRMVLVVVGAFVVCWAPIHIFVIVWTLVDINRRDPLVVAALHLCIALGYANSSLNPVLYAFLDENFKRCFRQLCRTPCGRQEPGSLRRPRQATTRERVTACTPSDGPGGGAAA
Method in brief: (§3)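 Mouse vas deferens from adult male Swiss Webster mice (30-50 g), killed by cervical dislocation. Field stimulation used 1 ms pulse trains at 0.15 Hz. IC50 taken from the twitch-height reduction across doses.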

[8] = target: T1, Delta-type opioid receptor; assay: Activity at delta opioid receptor assessed as increase in calcium level in CHO cells by aequorin luminescence based calcium assay; format: functional, cell-based
[9] = target: Delta-type opioid receptor (Mus musculus) (UniProt P32300); assay: Antagonist activity at delta opioid receptor by inhibition of DPDPE-induced muscle contraction in isolated mouse vas deferens; format: functional, tissue-based
[10] = target: Mu-type opioid receptor (Cavia porcellus) (UniProt P97266); assay: Antagonist activity at mu opioid receptor by inhibition of TAPP-induced muscle contraction in guinea pig ileum; format: functional, tissue-based
Chain of Mu-type opioid receptor (Cavia porcellus) (P97266 whole entry): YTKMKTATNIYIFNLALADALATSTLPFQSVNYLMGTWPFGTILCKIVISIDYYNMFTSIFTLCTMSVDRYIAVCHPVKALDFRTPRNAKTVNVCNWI

Mus musculus [11] = species on record: Mus musculus; assay: Antagonist effect on endomorphin-2-induced rearing in Swiss Albino mouse by hot plate method; format: functional, organism-based
Method in brief: (§4)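 Mice dosed i.c.v. into the left lateral ventricle, drugs dissolved in 0.9% NaCl; test compound given against endomorphin-2 (3 µg/animal) or DAMGO. Placed on a 55 ± 0.5 °C hot plate 5 min after injection. Latencies to paw licking, rearing and jumping recorded with a 240 s cut-off and expressed as %MPE from control (saline) and test latencies. 10 mice per group; two-way ANOVA with Student-Newman-Keuls.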

Mus musculus [12] = species on record: Mus musculus; assay: Antagonist effect on DAMGO-induced jumping in Swiss Albino mouse by hot plate method; format: functional, organism-based; method in brief: as §4
[13] = target: Mu-type opioid receptor (Cavia porcellus) (UniProt P97266); assay: Agonist activity at mu opioid receptor by inhibition of TAPP-induced muscle contraction in guinea pig ileum at upto 10 uM; format: functional, tissue-based
Method in brief: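 A 2-3 cm segment taken at least 10 cm from the ileocecal junction and mounted in a 20 mL bath of modified Krebs' buffer (NaCl 150, KCl 4.3, CaCl2 1.25, MgCl2 1.0, NaH2PO4 1.7, NaHCO3 25.0, glucose 11.0 mM). Buffer gassed with 95% O2/5% CO2 at 37 °C. Stimulated at 10 pulses/min, 4 ms each, with force-transducer recording. IC50 obtained by regression of the concentration-response curve.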

Mus musculus [14] = species on record: Mus musculus; assay: Antagonist effect on DAMGO-induced rearing in Swiss Albino mouse by hot plate method; format: functional, organism-based; method in brief: as §4
Mus musculus [15] = species on record: Mus musculus; assay: Antagonist effect on endomorphin-2-induced jumping in Swiss Albino mouse by hot plate method; format: functional, organism-based; method in brief: as §4
Mus musculus [16] = species on record: Mus musculus; assay: Antagonist effect on DAMGO-induced paw licking in Swiss Albino mouse by hot plate method; format: functional, organism-based; method in brief: as §4
Mus musculus [17] = species on record: Mus musculus; assay: Antagonist effect on endomorphin-2-induced paw licking in Swiss Albino mouse by hot plate method; format: functional, organism-based; method in brief: as §4
[18] = target: Delta-type opioid receptor (Mus musculus, UniProt P32300); assay: as §2; format: functional, tissue-based; method in brief: as §3
Chain of Delta-type opioid receptor (Mus musculus, UniProt P32300) (P32300 whole entry): as the sequence (P32300 whole entry) above

Mu-type opioid receptor [19] = target: Mu-type opioid receptor (Rattus norvegicus, UniProt P33535); assay: Displacement of [3H]DAMGO from mu opioid receptor in rat brain membrane; format: cell membranes
Chain of Mu-type opioid receptor (Rattus norvegicus, UniProt P33535) (P33535 whole entry): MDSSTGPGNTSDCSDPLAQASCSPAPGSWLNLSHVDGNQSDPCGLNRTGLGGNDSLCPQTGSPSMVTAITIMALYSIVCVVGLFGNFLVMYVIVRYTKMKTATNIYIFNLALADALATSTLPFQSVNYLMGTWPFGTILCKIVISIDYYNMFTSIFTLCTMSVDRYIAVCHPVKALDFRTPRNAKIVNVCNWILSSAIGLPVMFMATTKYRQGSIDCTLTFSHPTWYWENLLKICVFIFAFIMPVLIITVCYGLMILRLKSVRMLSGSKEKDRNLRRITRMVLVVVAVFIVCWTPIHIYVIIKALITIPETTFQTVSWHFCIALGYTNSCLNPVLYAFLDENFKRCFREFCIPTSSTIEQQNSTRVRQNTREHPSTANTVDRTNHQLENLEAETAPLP
Method in brief: (§5)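 Rat brain membranes incubated for 2 h at 0 °C with [3H]DAMGO (0.72 nM; µ) or [3H]DSLET (0.78 nM; δ). IC50 read from log dose-displacement curves. […] Three to four determinations.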

[20] = target: Delta-type opioid receptor (Rattus norvegicus, UniProt P33533); assay: Displacement of [3H]DSLET from delta opioid receptor in rat brain membrane; format: cell membranes; method in brief: as §5
Chain of Delta-type opioid receptor (Rattus norvegicus, UniProt P33533) (P33533 whole entry): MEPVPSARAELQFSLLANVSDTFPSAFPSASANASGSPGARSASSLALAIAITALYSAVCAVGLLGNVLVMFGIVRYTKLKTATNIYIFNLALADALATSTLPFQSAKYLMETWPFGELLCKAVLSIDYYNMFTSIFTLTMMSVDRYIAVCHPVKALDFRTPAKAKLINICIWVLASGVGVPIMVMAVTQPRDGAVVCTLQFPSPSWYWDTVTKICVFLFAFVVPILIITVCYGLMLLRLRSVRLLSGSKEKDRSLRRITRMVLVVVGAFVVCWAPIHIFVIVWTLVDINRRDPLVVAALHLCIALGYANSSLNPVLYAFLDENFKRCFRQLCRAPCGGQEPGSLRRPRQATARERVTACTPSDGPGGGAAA

Chain of Mu-type opioid receptor (Cavia porcellus, UniProt P97266) (P97266 whole entry): as the sequence (P97266 whole entry) above

SMILES: Cc1cc(O)cc(C)c1C[C@H](N)C(=O)N1CCC[C@H]1C(=O)N[C@@H](Cc1c[nH]c2ccccc12)C(=O)N[C@H](Cc1cccc2ccccc12)C(N)=O [listing 1 of 2 here]
- IC50 (Mu-type opioid receptor [1]): 15.8 nM
- EC50 (Mu-type opioid receptor [2]): 1.15 nM
- Kb [3]: 2.57 nM

SMILES: Cc1cc(O)cc(C)c1C[C@H](N)C(=O)N1CCC[C@H]1C(=O)N[C@@H](Cc1ccccc1)C(=O)N[C@H](Cc1cccc2ccccc12)C(N)=O [listing 1 of 2 here]
- Activity (Mus musculus [4]): 1.06%
- Activity (Mus musculus [5]): 2.73%
- Activity (Mus musculus [6]): 0.13%

SMILES: NC(=O)[C@@H](Cc1ccc2ccccc2c1)NC(=O)[C@H](Cc1c[nH]c2ccccc12)NC(=O)[C@@H]1CCCN1C(=O)[C@@H](N)Cc1ccc(O)cc1
- IC50 (Mu-type opioid receptor [1]): 3470 nM
- EC50 (Mu-type opioid receptor [2]): 248 nM
- IC30 [7]: 4180 nM
- Activity ([7]; filed as partial agonist): Partial agonist
- EC50 [8]: > 1000 nM

SMILES: Cc1cc(O)cc(C)c1C[C@H](N)C(=O)N1CCC[C@H]1C(=O)N[C@@H](Cc1c[nH]c2ccccc12)C(=O)N[C@H](Cc1ccc2ccccc2c1)C(N)=O (HELM PEPTIDE1{[Cc1cc(O)cc(C)c1C[C@H](N)C(=O)[*:2]].P.W.[O=C([C@@H](Cc1ccc2ccccc2c1)N[*:1])[*:2]].[am]}$$$$V2.0) [listing 1 of 2 here]
- Activity (Mus musculus [4]): 0.49%
- Activity (Mus musculus [5]): 0.58%
- Activity (Mus musculus [6]): 0.17%

SMILES: Cc1cc(C[C@H](N)C(=O)N2CCC[C@H]2C(=O)N[C@@H](Cc2c[nH]c3ccccc23)C(=O)N[C@H](Cc2cccc3ccccc23)C(N)=O)cc(C)c1O
- Ke [9]: 62.4 nM

SMILES: Cc1cc(C[C@H](N)C(=O)N2CCC[C@H]2C(=O)N[C@@H](Cc2c[nH]c3ccccc23)C(=O)N[C@H](Cc2ccc3ccccc3c2)C(N)=O)cc(C)c1O
- Ke [10]: 8.27 nM
- Activity ([7]; filed as partial agonist): Partial agonist
- Activity (Mus musculus [11]): Dose-dependent effect
- Activity (Mus musculus [12]): Dose-dependent effect
- Activity [13]: inactive
- Activity (Mus musculus [14]): Dose-dependent effect
- Activity (Mus musculus [15]): Dose-dependent effect
- Activity (Mus musculus [16]): Dose-dependent effect
- Activity (Mus musculus [17]): Dose-dependent effect

SMILES: NC(=O)[C@@H](Cc1cccc2ccccc12)NC(=O)[C@H](Cc1ccccc1)NC(=O)[C@@H]1CCCN1C(=O)[C@@H](N)Cc1ccc(O)cc1
- Ke [10]: 1250 nM
- IC50 [18]: > 10000 nM
- Activity (Mus musculus [4]): 0.31%
- EC50 [8]: > 1000 nM
- Activity (Mus musculus [5]): 0.8%
- Activity (Mus musculus [6]): 0%

SMILES: Cc1cc(O)cc(C)c1C[C@H](N)C(=O)N1CCC[C@H]1C(=O)N[C@@H](Cc1ccccc1)C(=O)N[C@H](Cc1ccc2ccccc2c1)C(N)=O (HELM PEPTIDE1{[Cc1cc(O)cc(C)c1C[C@H](N)C(=O)[*:2]].P.F.[O=C([C@@H](Cc1ccc2ccccc2c1)N[*:1])[*:2]].[am]}$$$$V2.0)
- Ke [10]: 5.86 nM
- Activity (Mus musculus [11]): Dose-dependent effect
- Activity (Mus musculus [12]): Dose-dependent effect
- Activity (Mus musculus [4]): 0.18%
- Activity [13]: inactive
- EC50 [8]: 15.5 nM
- Ke [9]: 250 nM
- Activity (Mus musculus [14]): Dose-dependent effect
- Activity (Mus musculus [15]): Dose-dependent effect
- Activity (Mus musculus [5]): 1.54%
- Activity (Mus musculus [16]): Dose-dependent effect
- Activity (Mus musculus [6]): 0.09%
- Activity (Mus musculus [17]): Dose-dependent effect
- Ki (Mu-type opioid receptor [19]): 1.52 nM

SMILES: NC(=O)[C@H](Cc1ccccc1)NC(=O)[C@H](Cc1c[nH]c2ccccc12)NC(=O)[C@@H]1CCCN1C(=O)[C@@H](N)Cc1ccc(O)cc1 [ENDOMORPHIN-1]
- Activity (Mus musculus [4]): 12%
- Activity (Mus musculus [5]): 40.8%
- Activity (Mus musculus [6]): 5.99%

SMILES: Cc1cc(O)cc(C)c1C[C@H](N)C(=O)N1CCC[C@H]1C(=O)N[C@@H](Cc1ccccc1)C(=O)N[C@H](Cc1cccc2ccccc12)C(N)=O [listing 2 of 2 here]
- EC50 [8]: 3.55 nM
- Ki (Mu-type opioid receptor [19]): 1.24 nM
- Ki [20]: 27.1 nM

SMILES: Cc1cc(O)cc(C)c1C[C@H](N)C(=O)N1CCC[C@H]1C(=O)N[C@@H](Cc1c[nH]c2ccccc12)C(=O)N[C@H](Cc1cccc2ccccc12)C(N)=O [listing 2 of 2 here]
- Activity (Mus musculus [4]): 10.6%
- Activity (Mus musculus [5]): 23.2%
- Activity (Mus musculus [6]): 5.35%

SMILES: NC(=O)[C@@H](Cc1cccc2ccccc12)NC(=O)[C@H](Cc1c[nH]c2ccccc12)NC(=O)[C@@H]1CCCN1C(=O)[C@@H](N)Cc1ccc(O)cc1
- IC50 (Mu-type opioid receptor [1]): 4180 nM
- EC50 (Mu-type opioid receptor [2]): 82.1 nM
- Activity ([7]; filed as partial agonist): Partial agonist
- EC50 [8]: > 1000 nM

SMILES: Cc1cc(C[C@H](N)C(=O)N2CCC[C@H]2C(=O)N[C@@H](Cc2ccccc2)C(=O)N[C@H](Cc2cccc3ccccc23)C(N)=O)cc(C)c1O
- Ke [10]: 14.9 nM
- Activity (Mus musculus [11]): Dose-dependent effect
- Activity (Mus musculus [12]): Dose-dependent effect
- Ke [9]: 227 nM
- Activity (Mus musculus [14]): Dose-dependent effect
- Activity (Mus musculus [15]): Dose-dependent effect
- Activity (Mus musculus [16]): Dose-dependent effect
- Activity (Mus musculus [17]): Dose-dependent effect

SMILES: NC(=O)[C@@H](Cc1ccc2ccccc2c1)NC(=O)[C@H](Cc1ccccc1)NC(=O)[C@@H]1CCCN1C(=O)[C@@H](N)Cc1ccc(O)cc1 (HELM PEPTIDE1{Y.P.F.[O=C([C@@H](Cc1ccc2ccccc2c1)N[*:1])[*:2]].[am]}$$$$V2.0)
- Ke [10]: 1260 nM
- Activity [7]: inactive
- Activity (Mus musculus [4]): 0.09%
- EC50 [8]: > 1000 nM
- Activity (Mus musculus [5]): 2.5%
- Activity (Mus musculus [6]): 0.13%

SMILES: Cc1cc(O)cc(C)c1C[C@H](N)C(=O)N1CCC[C@H]1C(=O)N[C@@H](Cc1c[nH]c2ccccc12)C(=O)N[C@H](Cc1ccc2ccccc2c1)C(N)=O (HELM PEPTIDE1{[Cc1cc(O)cc(C)c1C[C@H](N)C(=O)[*:2]].P.W.[O=C([C@@H](Cc1ccc2ccccc2c1)N[*:1])[*:2]].[am]}$$$$V2.0) [listing 2 of 2 here]
- EC50 [8]: 29.3 nM
- Ki (Mu-type opioid receptor [19]): 2.38 nM
